According to ChEMBL document CHEMBL1127092, “Crystal and molecular structure and in vitro antiproliferative and antitumor activity of two organotin (IV) carbohydrate compounds” (J Med Chem, 1993):

Key:
Format in all cases: functional, cell-based, Mus musculus
[1] = system: MOPC 315; assay: Antitumor activity against MOPC315 cell line determined by reduction of the [3H]thymidine incorporation after a 24-h incubation period
How it was run: (§1)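 Mouse ascites tumor cells harvested 7 days after i.p. transplantation, washed, preincubated 4 h at 2.10^5 cells/mL in RPMI 1640 with 10% FCS and 1 mM glutamine under 5% CO2. Cells then exposed to compounds (ethanol stocks diluted in medium) for 24 h at 37°C. [3H]TdR (0.5 μCi) was added […] and cells were harvested 8 h later. Values are means of two experiments, each in 4-fold.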

[2] = system: P815; assay: Antitumor activity against P815 cell line determined by reduction of the [3H]thymidine incorporation after a 24-h incubation period; how it was run: as §1
[3] = system: L1210; assay: Antitumor activity against L1210 cell line determined by reduction of the [3H]thymidine incorporation after a 24-h incubation period; how it was run: as §1

IC50 [1] [µM] | IC50 [2] [µM] | IC50 [3] [µM] | Substance
> 5 | > 5 | > 5 | 5-(2,2-Dimethyl-[1,3]dioxolan-4-yl)-2,2-dimethyl-6-[(triphenylstannanyl)-methyl]-tetrahydro-furo[2,3-d][1,3]dioxol-6-ol
0.67 | 0.54 | 0.76 | 5-(2,2-Dimethyl-[1,3]dioxolan-4-yl)-2,2-dimethyl-6-triphenylstannanyl-tetrahydro-furo[2,3-d][1,3]dioxol-6-ol
0.2 | 0.13 | 0.18 | TRIPHENYLTIN CHLORIDE
